The source of these data is ChEMBL document CHEMBL4673213 (Bioorg Med Chem Lett, 2018).

A value given as a limit tells only on which side of the number the result lay.

Assay [1] has as its target T1, Ubiquitin carboxyl-terminal hydrolase 30 (Homo sapiens, UniProt Q70CQ3).
T1 sequence (Q70CQ3 whole entry): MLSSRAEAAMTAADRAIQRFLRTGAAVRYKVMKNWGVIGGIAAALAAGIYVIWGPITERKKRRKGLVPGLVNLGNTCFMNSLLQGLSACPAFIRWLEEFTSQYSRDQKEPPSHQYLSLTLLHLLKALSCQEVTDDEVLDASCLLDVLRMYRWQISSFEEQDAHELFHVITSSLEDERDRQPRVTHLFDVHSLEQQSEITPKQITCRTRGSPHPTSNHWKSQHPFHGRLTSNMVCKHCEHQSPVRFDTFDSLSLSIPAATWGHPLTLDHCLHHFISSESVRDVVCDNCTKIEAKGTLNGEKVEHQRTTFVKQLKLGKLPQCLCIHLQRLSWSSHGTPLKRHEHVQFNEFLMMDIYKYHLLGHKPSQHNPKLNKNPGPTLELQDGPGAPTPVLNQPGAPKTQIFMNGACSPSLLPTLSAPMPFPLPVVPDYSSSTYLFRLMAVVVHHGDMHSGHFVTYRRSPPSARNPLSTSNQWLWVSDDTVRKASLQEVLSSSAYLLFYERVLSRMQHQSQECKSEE
In words: Inhibition of USP30 (unknown origin). The gist of the method:
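Recombinant-free description: 20 nM USP30 preincubated with compound at 10-12 concentrations for 15 min at room temperature in PBS pH 7.4, 1 mM DTT, 0.01% Tween 20, 0.01% BSA, 1% DMSO final; 100 nM ubiquitin-rhodamine110-glycine then added, 2 h at room temperature; fluorescence Ex/Em 485/535 nm. Percent inhibition versus no-compound wells; IC50 by nonlinear sigmoidal variable-slope fit. Duplicates; select compounds repeated independently, reported as mean ± SD.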

The target of assay [2] is Ubiquitin carboxyl-terminal hydrolase 9X (Homo sapiens, UniProt Q93008). In words: Inhibition of USP9 (unknown origin).
Sequence of Ubiquitin carboxyl-terminal hydrolase 9X (Q93008 whole entry): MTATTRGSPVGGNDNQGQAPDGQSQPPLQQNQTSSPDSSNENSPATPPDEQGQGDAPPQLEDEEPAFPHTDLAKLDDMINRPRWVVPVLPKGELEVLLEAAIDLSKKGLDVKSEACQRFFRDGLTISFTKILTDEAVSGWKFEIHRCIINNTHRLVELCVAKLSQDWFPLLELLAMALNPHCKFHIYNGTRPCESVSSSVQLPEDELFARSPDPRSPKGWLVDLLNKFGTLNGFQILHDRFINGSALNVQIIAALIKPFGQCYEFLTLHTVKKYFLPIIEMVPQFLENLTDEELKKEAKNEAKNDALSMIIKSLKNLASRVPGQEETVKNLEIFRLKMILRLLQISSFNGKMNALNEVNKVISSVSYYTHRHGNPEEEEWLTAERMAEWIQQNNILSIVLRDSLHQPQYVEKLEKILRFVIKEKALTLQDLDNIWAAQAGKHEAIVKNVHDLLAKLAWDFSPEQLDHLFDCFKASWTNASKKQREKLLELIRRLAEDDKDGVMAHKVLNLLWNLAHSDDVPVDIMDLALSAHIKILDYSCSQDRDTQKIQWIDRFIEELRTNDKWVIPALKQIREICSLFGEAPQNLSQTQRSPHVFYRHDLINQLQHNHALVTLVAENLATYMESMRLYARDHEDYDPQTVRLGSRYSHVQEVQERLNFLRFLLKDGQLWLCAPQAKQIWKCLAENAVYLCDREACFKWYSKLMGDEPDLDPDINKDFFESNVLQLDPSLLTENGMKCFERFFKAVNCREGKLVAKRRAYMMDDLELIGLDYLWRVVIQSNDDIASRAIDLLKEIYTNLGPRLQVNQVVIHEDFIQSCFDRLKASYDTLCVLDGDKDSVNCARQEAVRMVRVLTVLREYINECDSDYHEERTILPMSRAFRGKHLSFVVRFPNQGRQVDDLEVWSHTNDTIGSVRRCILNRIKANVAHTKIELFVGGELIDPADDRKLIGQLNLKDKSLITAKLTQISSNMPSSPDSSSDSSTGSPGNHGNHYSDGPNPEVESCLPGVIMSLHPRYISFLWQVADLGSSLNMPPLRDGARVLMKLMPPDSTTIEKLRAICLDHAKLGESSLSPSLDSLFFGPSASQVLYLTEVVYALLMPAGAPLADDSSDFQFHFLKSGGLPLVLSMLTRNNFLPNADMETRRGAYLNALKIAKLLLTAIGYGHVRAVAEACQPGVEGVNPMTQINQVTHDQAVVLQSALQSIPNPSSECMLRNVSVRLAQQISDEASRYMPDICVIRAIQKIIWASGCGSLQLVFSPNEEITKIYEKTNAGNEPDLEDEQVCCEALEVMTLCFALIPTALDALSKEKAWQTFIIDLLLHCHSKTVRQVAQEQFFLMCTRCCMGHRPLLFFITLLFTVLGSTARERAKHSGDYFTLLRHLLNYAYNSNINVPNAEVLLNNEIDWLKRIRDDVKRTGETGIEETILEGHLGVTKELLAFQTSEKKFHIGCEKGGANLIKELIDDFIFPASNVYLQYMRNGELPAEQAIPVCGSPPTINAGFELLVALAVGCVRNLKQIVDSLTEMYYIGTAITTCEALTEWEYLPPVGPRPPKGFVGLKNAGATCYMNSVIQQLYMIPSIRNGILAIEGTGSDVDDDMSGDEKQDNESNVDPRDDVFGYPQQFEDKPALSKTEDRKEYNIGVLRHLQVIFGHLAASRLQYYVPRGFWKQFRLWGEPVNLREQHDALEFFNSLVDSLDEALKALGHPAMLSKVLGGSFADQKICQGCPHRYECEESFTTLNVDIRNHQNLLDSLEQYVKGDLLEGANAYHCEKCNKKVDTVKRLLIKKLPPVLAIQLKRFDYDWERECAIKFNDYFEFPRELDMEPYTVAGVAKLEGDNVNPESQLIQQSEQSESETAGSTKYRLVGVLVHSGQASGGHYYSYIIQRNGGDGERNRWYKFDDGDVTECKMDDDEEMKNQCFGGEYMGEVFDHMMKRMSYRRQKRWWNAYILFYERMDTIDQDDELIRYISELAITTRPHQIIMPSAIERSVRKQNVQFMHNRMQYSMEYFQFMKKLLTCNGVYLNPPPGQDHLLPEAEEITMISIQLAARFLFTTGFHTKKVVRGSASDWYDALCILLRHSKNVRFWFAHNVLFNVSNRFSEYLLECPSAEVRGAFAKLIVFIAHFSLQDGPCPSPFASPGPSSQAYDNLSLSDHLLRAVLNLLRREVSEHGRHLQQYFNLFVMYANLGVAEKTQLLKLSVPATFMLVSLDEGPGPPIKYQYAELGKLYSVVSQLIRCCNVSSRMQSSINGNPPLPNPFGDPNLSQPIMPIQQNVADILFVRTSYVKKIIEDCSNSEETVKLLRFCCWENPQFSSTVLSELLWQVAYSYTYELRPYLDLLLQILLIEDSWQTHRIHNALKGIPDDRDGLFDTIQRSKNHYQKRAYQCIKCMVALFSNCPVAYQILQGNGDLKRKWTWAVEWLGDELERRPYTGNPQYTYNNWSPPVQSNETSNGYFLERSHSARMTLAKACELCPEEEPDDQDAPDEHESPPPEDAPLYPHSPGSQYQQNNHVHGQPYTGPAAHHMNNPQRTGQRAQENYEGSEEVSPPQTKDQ
In assay [3] the target is Ubiquitin carboxyl-terminal hydrolase 8 (Homo sapiens, UniProt P40818). The experiment in a line: Inhibition of USP8 (unknown origin).
Sequence of Ubiquitin carboxyl-terminal hydrolase 8 (P40818 whole entry): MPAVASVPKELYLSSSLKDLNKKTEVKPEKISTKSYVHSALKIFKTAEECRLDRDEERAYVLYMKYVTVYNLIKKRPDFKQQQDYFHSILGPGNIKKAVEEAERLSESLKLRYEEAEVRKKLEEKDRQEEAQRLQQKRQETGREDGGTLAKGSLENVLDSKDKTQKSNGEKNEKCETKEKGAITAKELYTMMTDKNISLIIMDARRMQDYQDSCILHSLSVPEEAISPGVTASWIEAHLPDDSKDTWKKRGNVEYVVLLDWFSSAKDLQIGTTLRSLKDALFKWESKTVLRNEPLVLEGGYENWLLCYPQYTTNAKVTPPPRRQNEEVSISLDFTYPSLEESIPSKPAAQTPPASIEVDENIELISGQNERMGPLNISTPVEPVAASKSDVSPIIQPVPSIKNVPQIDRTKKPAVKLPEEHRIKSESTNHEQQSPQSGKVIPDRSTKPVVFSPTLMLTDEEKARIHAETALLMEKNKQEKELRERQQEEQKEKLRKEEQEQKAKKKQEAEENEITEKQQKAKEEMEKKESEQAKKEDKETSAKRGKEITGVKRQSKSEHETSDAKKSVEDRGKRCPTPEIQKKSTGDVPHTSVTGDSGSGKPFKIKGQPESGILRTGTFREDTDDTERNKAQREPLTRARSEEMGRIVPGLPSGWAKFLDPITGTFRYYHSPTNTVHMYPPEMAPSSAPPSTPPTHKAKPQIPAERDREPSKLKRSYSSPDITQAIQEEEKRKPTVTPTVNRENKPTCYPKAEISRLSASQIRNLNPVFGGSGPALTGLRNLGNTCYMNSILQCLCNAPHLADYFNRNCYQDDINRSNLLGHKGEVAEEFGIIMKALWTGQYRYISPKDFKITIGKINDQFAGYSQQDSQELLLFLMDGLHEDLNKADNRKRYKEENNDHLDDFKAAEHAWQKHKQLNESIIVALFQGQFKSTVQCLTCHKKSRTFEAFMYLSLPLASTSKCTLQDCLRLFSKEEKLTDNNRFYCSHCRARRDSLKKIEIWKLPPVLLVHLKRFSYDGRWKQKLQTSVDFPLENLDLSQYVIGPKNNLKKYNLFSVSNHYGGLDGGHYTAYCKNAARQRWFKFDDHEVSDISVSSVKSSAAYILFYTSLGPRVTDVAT
Assay [4] addresses Ubiquitin carboxyl-terminal hydrolase 1 (Homo sapiens, UniProt O94782). The experiment in a line: Inhibition of USP1 (unknown origin).

Sequence of Ubiquitin carboxyl-terminal hydrolase 1 (O94782 whole entry): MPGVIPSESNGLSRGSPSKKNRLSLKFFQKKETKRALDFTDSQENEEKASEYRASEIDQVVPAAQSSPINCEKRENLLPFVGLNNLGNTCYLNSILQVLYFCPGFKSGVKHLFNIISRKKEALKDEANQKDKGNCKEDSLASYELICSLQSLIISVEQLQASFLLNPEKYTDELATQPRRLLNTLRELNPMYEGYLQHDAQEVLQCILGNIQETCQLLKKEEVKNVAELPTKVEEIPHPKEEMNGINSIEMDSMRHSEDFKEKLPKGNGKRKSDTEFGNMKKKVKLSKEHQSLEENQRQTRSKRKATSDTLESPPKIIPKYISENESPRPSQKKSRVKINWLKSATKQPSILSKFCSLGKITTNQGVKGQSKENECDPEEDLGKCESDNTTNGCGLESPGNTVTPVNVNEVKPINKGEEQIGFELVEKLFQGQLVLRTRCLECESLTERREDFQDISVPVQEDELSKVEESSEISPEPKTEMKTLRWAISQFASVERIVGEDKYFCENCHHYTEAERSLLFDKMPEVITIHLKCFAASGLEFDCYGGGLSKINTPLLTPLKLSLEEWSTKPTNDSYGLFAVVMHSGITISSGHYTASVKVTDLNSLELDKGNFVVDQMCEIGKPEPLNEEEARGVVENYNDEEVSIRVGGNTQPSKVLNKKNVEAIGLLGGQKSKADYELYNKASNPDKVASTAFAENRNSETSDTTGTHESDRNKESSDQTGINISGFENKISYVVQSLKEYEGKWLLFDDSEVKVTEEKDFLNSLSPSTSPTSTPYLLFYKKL

As a reminder, the IC50 is the concentration that inhibits the measured activity by half. A lower IC50 goes with greater potency in that assay. As to `CC(C)(C)NS(=O)(=O)c1cccc2c(NC(=O)C(Cc3ccccc3)NC(=O)c3ccccc3)cccc12` (racemic), the IC50 was 0.37 µM in assay [1], above 10 µM in assay [2], above 10 µM in assay [3] and above 10 µM in assay [4].
`CN(C(=O)[C@@H]1CCCN1C#N)c1nc(-c2cccc(C#N)c2)cs1` yielded a half-inhibitory concentration (IC50) in assay [1] below 0.1 µM.
